In ChEMBL document CHEMBL1128239, “Structure-activity relationships of lactone ring-opened analogs of the antimalarial 1,2,4-trioxane artemisinin” (J Med Chem, 1995):
≈ marks a conversion by molar mass, not a printed value.

Assays:
Plasmodium falciparum [1] = assay: In vitro antimalarial activity against Plasmodium falciparum D6; format: functional, organism-based
Plasmodium falciparum [2] = assay: In vitro antimalarial activity against Plasmodium falciparum W-2; format: functional, organism-based
Mus musculus [3] = assay: In vivo antimalarial activity against Plasmodium berghei. Activity expressed as ED50.; format: functional
In short: (§1)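 Mice infected with drug-sensitive N strain of P. berghei; compound given subcutaneously as a single daily dose for 4 days. ED50 and ED90 reported in mg/kg.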

Mus musculus [4] = assay: In vivo antimalarial activity against Plasmodium berghei. Activity expressed as ED90.; format: functional; in short: as §1

| Compound | IC50 (Plasmodium falciparum [1]) [ng/mL] | IC50 (Plasmodium falciparum [2]) [ng/mL] | ED50 (Mus musculus [3]) [mg/kg] | ED90 (Mus musculus [4]) [mg/kg] |
| --- | --- | --- | --- | --- |
| CO[C@H]1O[C@@]2(C)CC[C@H]3CCC[C@@H](CCOCc4ccc(F)cc4)[C@]31OO2 | 3 (≈ 0.00789 µM) | 4.5 (≈ 0.0118 µM) | 7.6 | 13.5 |
| CO[C@H]1O[C@@]2(C)CC[C@H]3CCC[C@@H](CCOCc4ccccn4)[C@]31OO2 | 18 (≈ 0.0495 µM) | 7 (≈ 0.0193 µM) | – | – |
| CO[C@H]1O[C@@]2(C)CC[C@H]3CCC[C@@H](CCOCc4ccc(-c5ccccc5)cc4)[C@]31OO2 | 6 (≈ 0.0137 µM) | 6 (≈ 0.0137 µM) | – | – |
| CO[C@H]1O[C@@]2(C)CC[C@H]3CCC[C@@H](CCOCc4cc[n+](C)cc4)[C@]31OO2.[I-] | – | 85 | – | – |
| C[C@H]1[C@H](OC(=O)CCC(=O)[O-])O[C@@H]2O[C@@]3(C)CC[C@H]4[C@H](C)CC[C@@H]1[C@@]24OO3.[Na+] [SODIUM ARESUNATE] | – | – | 1.5 | 4.9 |
| CO[C@H]1O[C@@]2(C)CC[C@H]3CCC[C@@H](CCOCc4ccccc4)[C@]31OO2 | 8 (≈ 0.0221 µM) | 3 (≈ 0.00828 µM) | – | – |
| CO[C@H]1O[C@@]2(C)CC[C@H]3CCC[C@@H](CCOCc4ccncc4)[C@]31OO2 | 10 (≈ 0.0275 µM) | 7.5 (≈ 0.0206 µM) | – | – |
